Ecoli rRNA inh = inhibits bacterial ribosomal RNA function over humanized ribosomes. GFP signal change (wild-type ribosome), % (no concentration beside the values). E. coli WT GFP vs humanized-ribosome RFP mutants, fluorescence, 24 h; hits give low values; DMSO median 0, no signal -100. actives 1.6% (n = 350,000). AID 720706;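 active means significant combined selectivity score with lowered wild-type GFP, culture density cut under 30%, mutant RFP and density less affected; inactive means any of these conditions unmet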
SR-BI DiI-HDL act = activators of SR-BI mediated HDL lipid uptake; CHO ldlA[mSR-BI] cells, DiI-HDL uptake fluorescence, 3 h; 100 = double the neutral-control signal; activation, % at 12.5 µM; actives 0.096% (n = 320,000);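 active means mean replicate activation of at least 60% and every replicate at or above 60%; inconclusive means mean or all-replicate condition met, but not both; inactive means mean below 60% and not all replicates reaching 60%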;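 further: 0% = median plate neutral-control signal and 100% = twice that signal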
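system = CHO ldlA[mSR-BI] cells, LDL receptor-null, SR-BI overexpressing | medium = Ham's F12 with 0.5% BSA, HEPES 25 mM, pH 7.4 | probe or stimulus = DiI-HDL 10 µg/mL | compound dosing = single-point compound dose | incubation = compound exposure 3 h, 37 °C | technique = DiI fluorescence, bottom read | read-out = cell-associated DiI fluorescence as measure of HDL uptake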
Xi reactivation = X-chromosome reactivation activator; actives 0.055% (n = 360,000); XiGFP mouse fibroblasts, % GFP-positive cells imaging, 3 d; cells co-treated with 5-aza-dC sensitizer; scaled so ellipticine positive control = 100%; AID 743238; activation, % at 7.58 µM;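 active means mean normalized replicate activation at least 10% and every replicate at or above 10%; inconclusive means only one of the two criteria met; inactive means mean below 10% and not all replicates reach 10%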;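 further: 0% = median of on-plate neutral control wells and 100% = ellipticine 6 µM median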
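Schedule: 3 d treatment, 15 min room-temperature fixation; system: 68-5-11 XiGFP fibroblast line; buffer or medium: DMEM plus 5-aza-dC sensitizer; control set: ellipticine 6 µM positive control; compound: one concentration, pinned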
dFosB act = enhances mouse delta FosB homodimer DNA binding | P13346 | purified delta FosB, TAMRA-CDK5 oligo fluorescence polarization; percent of positive-control signal above neutral wells | activation, % at 25 µM | actives 0.99% (n = 340,000) | AID 493131;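 active means mean activation above about 17%, with every replicate also reaching it, limit read from the data, passing the limit was not always enough; inconclusive means only one of the two conditions met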
Target sequence (P13346 whole entry, looked up): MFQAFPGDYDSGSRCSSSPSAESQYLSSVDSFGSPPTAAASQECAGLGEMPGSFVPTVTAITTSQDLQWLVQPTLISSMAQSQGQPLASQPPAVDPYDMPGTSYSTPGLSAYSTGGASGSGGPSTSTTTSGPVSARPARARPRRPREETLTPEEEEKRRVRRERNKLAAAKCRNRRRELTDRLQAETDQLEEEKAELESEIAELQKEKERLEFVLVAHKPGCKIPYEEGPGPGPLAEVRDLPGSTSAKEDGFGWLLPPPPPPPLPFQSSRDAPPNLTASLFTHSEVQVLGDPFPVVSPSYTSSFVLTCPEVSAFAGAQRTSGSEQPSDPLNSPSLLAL
SR-BI HDL uptake = mouse SR-BI HDL lipid transfer inhibition. Q61009. inhibition, % at 12.5 µM. AID 488896. ldlA[mSR-BI] CHO cells, DiI-HDL uptake fluorescence, 3 h. actives 0.96% (n = 320,000);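 active means mean replicate inhibition of at least 70% and a set share of replicates each scoring 70 or more; inconclusive means meets just one of the two criteria; inactive means fails both criteria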;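 further: 0% = median of neutral control wells and 100% = median of positive control wells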
PvdQ inh = blocks Pseudomonas aeruginosa PvdQ acylase activity. purified PvdQ acylase, fluorescence plate reader. inhibition, % at 10 µM. actives 0.063% (n = 340,000); in the data active means inhibition above about 30%, passing the limit was not always enough; inconclusive means no clear call, values can overlap the other calls;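 further: 0% = vehicle neutral wells and 100% = reference inhibitor wells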
Starred values were filed as active, the others as inactive; ? = inconclusive; nt = no result given. This is a sample that favours compounds with a hit; in the whole collection about 2.6% have one here.

SMILES	Ecoli rRNA inh	SR-BI DiI-HDL act	Xi reactivation	dFosB act	SR-BI HDL uptake	PvdQ inh
CCCOC(=O)c1c(-c2ccc(OC)cc2)oc2ccc(-c3ccc(OC)nc3)cc12	19	-73	0	1	73*	-15
O=C(Nc1nc(-c2ccc(F)cc2)cs1)c1cccc(N2C(=O)CCC2=O)c1	-33	-81	0	-2	81*	-12
O=C(Nc1cc([N+](=O)[O-])ccc1N1CCCC1)c1ccccc1	-26*	3	0	2	-3	-22
Cc1nn(-c2ccccc2)c(C)c1CN(C)C(=O)c1ccc(S(=O)(=O)NCc2ccco2)cc1	-33*	-64	0	-9	64	-4
Cc1nnc(SCC2=C(C(=O)O)N3C(=O)C(NC(=O)COc4ccccc4)C3SC2)s1 (stereo unspecified)	12	8	0	-8	-8	-1
CCOc1ccc([C@@H]2CC=C(C(=O)O)CN2S(=O)(=O)c2ccc(C)cc2)cc1	-26*	-2	0	-4	2	-11
CC1CCCCC12NC(=O)N(CC(=O)OCc1ccccc1F)C2=O (stereo unspecified)	-14	-6	0	-18	6	-8
Fc1ccc(CCN2CCN=C2Nc2ccccc2)cc1	22	68*	1	4	-68	-16
Cc1cccc(C(O)c2ncc(-c3ccc(C(F)(F)F)cc3)[nH]2)c1C (stereo unspecified)	1	nt	0	nt	nt	nt
COc1ccc(CC(=O)NNC(=S)Nc2ccccc2)cc1Cl	-27*	4	0	-3	-4	-7
Clc1ccc(/C=C/c2nc3ccccc3[nH]2)c(Cl)c1	nt	-11	nt	8	11	-22
N#C[C@@H]1[C@H](c2ccccc2)[C@@H](CO)N1S(=O)(=O)c1ccc(-c2ccccc2)cc1	-35	nt	0	nt	nt	nt
O=C(Cn1cnc2ccccc21)c1ccc(Br)cc1	-28*	5	0	1	-5	-11
COc1ccc(N(C)S(=O)(=O)c2cccc(C(=O)NC3CCCC3)c2)cc1	-26	nt	0	-2	nt	-4
Cc1ccc(N(CC(O)Cn2nc(C)cc2C)S(=O)(=O)c2ccc3ccccc3c2)cc1 (stereo unspecified)	-31*	-15	0	-5	15	-17
Cc1ccc(S(=O)(=O)Oc2ccccc2/C=N/Nc2ccc(C(=O)O)cc2)cc1	-33*	2	0	0	-2	10
Cc1cc2cccc(C)c2nc1SCC(=O)NC1CCCCC1	7	nt	0	-1	nt	-8
O=C(Nc1cccc2ccccc12)N1N=CCC1c1ccccc1 (stereo unspecified)	-28*	nt	0	nt	nt	nt
O=C(N/N=C/c1ccc(Br)cc1)c1ccccc1-n1cccc1	-41*	11	nt	-9	-11	0
O=C(O)c1ccc(N=Nc2c(O)[nH]c3ccc(Br)cc23)cc1	22	5	0	2	-5	-22
C[C@@H]1CN([C@@H](C)CO)S(=O)(=O)c2ccc(C3=CCCCC3)cc2O[C@@H]1CN(C)C(=O)c1ccccc1	-6	nt	-1	nt	nt	nt
Cc1ccc(-c2cc3onc(-c4ccccc4)c3c(=O)n2C)cc1	0	0	0	8	0	-3
CCCCN(C(=O)c1cccc(S(=O)(=O)N2CCCC2)c1)c1c(N)n(CCC)c(=O)[nH]c1=O	nt	70*	0	8	-70	-2
O=C(c1ccccc1)N1CCN(CCc2ccccn2)CC1	12	nt	0	6	nt	-5
Cn1nc(CC(=O)Nc2ccc3c(c2)OCCO3)c2ccccc2c1=O	nt	7	nt	-2	-7	-11
SMILES	Ecoli rRNA inh	SR-BI DiI-HDL act	Xi reactivation	dFosB act	SR-BI HDL uptake	PvdQ inh
COCCNC(=O)/C(C#N)=C/c1cccc(/C=C(\C#N)C(=O)NCCOC)c1	-13	-14	0	-10	14	4
COc1ccc(/C=C/C(O)=C(\C#N)c2nnc(N3CCOCC3)n2-c2ccccc2)cc1OC	-15	-75	0	-9	75*	-3
O=C(O)c1ccccc1NS(=O)(=O)c1ccc(N/N=C/c2ccc(O)c(O)c2)c([N+](=O)[O-])c1	-25*	-7	0	-18	7	2
Cc1nn(CC(=O)N/N=C/c2cccs2)c(C)c1[N+](=O)[O-]	25	-3	0	-3	3	-8
CN(/N=C/c1cc(Cl)cc(Cl)c1O)C(=S)NC(C)(C)C	-14	11	0	-8	-11	-3
COCCn1c(C)cc(/C=N/NC(=O)c2cc3ccccc3cc2O)c1C	nt	-95	nt	-4	95*	-16
COc1ccccc1CNC(=O)CSCc1cnn(-c2ccccc2)c1-n1cccc1	nt	-2	nt	-4	2	-5
Cc1ccccc1N1C(=O)CC(c2c[nH]c3ccccc23)C1=O (stereo unspecified)	0	-7	0	-7	7	-6
Clc1ccc2c(c1)c1ccccc1n2CN1CCOCC1	-33*	-21	nt	4	21	1
Clc1ccc(-c2cn(-c3ccc(Cl)cc3)c3[n+]2CCCCC3)cc1	-46*	21	0	-4	-21	-8
CCC(=O)N/N=C/c1ccc(-c2ccc([N+](=O)[O-])cc2)o1	11	-40	0	-2	40	2
CCOC(=O)Cc1csc(NC(=O)Nc2ccc(OC(F)(F)F)cc2)n1	-21*	-20	0	-4	20	4
CCO/N=C1\C(=O)N(c2ccccc2)c2ccccc21	-5	-51	0	6	51	3
CN/N=C(\Cc1nc2ccccc2[nH]1)c1ccc([N+](=O)[O-])cc1	-22*	-66	0	-1	66	9
CCc1ccc(/C=N/NC(=O)c2cc(-c3ccccc3OC)nc3ccccc23)s1	nt	nt	nt	-8	nt	-4
CC(C)c1ccc(/C=N/NC(=O)c2ccc(-n3cnnn3)cc2)cc1	-1	-84	0	12	84*	-10
CCO[C@H]1OC(C(=O)N2CCN(Cc3ccc4c(c3)OCO4)CC2)=C[C@@H](c2ccc3c(c2)OCO3)[C@@H]1CCCO	-22*	-4	0	6	4	-8
CCN(CC)CCNc1ccc(C)c2sc3ccc(O)cc3c(=O)c12	-66	-30	1	41*	30	5
O=C(c1ccc(Cl)cc1)C1CCCN(C(=O)c2csnn2)C1 (stereo unspecified)	-10	13	0	-6	-13	-15
Cc1ccc(NS(=O)(=O)c2cc([N+](=O)[O-])ccc2NNC(=S)Nc2cccc(Cl)c2)c(C)c1	nt	-95	nt	-5	95*	-3

High-throughput results (PubChem BioAssay)
